hERG rescue = shields human hERG channel from block by proarrhythmic agents; Q12809; activation (rescue from dofetilide block), less the hit threshold, % at 10 µM; 0.51% of 310,000 active; CHO-hERG, FluxOR thallium flux, dofetilide IC70 present;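 active = activation above the mean of controls blocked by dofetilide plus 5 SD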;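 note: thallium influx through hERG after potassium depolarization seen as dye fluorescence rise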
KCNQ1 pot = potentiates or activates the human KCNQ1 potassium channel; AID 2648; CHO-K1 KCNQ1, thallium flux FluxOR fluorescence; stronger effect = higher value; B-score at 10 µM; 0.35% of 310,000 active;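 active = fluorescence ratio B-score, a plate-corrected score, at least three library SD, with initial intensity B-score within 5 SD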
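Schedule – 37 °C overnight plating, 90-min dark dye load, 20-min compound pretreatment · System – stable KCNQ1 CHO-K1 line · Probe or stimulus – thallium- and potassium-containing depolarizing buffer · Measured by – kinetic FluxOR fluorescence, 10 s baseline plus 110 s post-stimulus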
KCNK3 block = human KCNK3 channel inhibition, primary screen. 0.84% of 340,000 active. B-score at 10 µM. O14649. CHO-KCNK3 thallium flux, FluxOR fluorescence; stronger effect = lower value. AID 602410;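 active = B-score under library mean minus 4 SD, starting fluorescence ratio at most library mean plus 5 SD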;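 note: more negative B-score means stronger inhibition of thallium flux through KCNK3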
Target sequence (O14649 whole entry, looked up): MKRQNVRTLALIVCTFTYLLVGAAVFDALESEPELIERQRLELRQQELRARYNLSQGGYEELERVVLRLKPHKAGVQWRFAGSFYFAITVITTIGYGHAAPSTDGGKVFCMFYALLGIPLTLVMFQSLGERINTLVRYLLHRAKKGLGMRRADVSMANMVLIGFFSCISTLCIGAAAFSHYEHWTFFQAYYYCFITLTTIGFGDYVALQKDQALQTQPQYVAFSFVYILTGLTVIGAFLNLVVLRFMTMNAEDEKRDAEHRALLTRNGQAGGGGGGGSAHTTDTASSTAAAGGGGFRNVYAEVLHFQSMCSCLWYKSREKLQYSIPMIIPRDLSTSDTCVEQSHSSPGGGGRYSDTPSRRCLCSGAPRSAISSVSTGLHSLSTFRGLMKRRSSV
KCNQ1 inh = human KCNQ1 channel inhibition. P51787. CHO-K1 KCNQ1, FluxOR thallium flux fluorescence; stronger effect = higher value. B-score at 10 µM. 1.3% of 310,000 active. AID 2642;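 active = compounds whose thallium flux B-score, printed positive for inhibition, exceeds three library SD while starting fluorescence stays within three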;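 note: channel opened by potassium depolarization with thallium stimulus after 20 min compound exposure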
Kir21 inh = blocks the mouse Kir2.1 inward-rectifier potassium channel. P35561. HEK293-Kir2.1, FluxOR thallium flux fluorescence; stronger effect = lower value. B-score at 10 µM. 0.85% of 310,000 active. AID 1672;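 active = fluorescence ratio B-score at or below minus 3 SD of library scores, with starting-brightness B-score within 2 SD, cut at about -4.2 in these data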;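 note: channel flux triggered by added potassium and thallium sulfate stimulus; B-score of peak minus minimum fluorescence over baseline after thallium stimulus; more negative B-score means stronger Kir2.1 block with less thallium influx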
KCNK9 inh = inhibitors of human KCNK9 two-pore domain potassium channel. HEK293 KCNK9, FluxOR thallium flux fluorescence; stronger effect = lower value. B-score at 10 µM. 1.2% of 310,000 active. AID 488922;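 active = ratio B-score over 3 SD below the library mean, with starting fluorescence within 5 SD of its mean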;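 note: negative B-score means less thallium flux so channel inhibition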
Target sequence (Q9NPC2 whole entry, looked up, the tested form may be a part): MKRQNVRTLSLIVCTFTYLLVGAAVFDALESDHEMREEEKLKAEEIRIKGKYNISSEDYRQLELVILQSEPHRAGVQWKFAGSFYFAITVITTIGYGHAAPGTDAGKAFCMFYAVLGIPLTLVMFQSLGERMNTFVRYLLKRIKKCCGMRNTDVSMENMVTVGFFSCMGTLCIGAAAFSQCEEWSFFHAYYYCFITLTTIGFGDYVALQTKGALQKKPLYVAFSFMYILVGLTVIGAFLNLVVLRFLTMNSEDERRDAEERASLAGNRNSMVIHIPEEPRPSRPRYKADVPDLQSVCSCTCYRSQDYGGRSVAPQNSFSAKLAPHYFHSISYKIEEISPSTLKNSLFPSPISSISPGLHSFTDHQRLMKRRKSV
KCNQ1 inh valid = confirmation of human KCNQ1 potassium channel inhibitors | KCNQ1 cell line, FluxOR thallium flux fluorescence | inhibition, % at 10 µM | shares compounds with KCNQ1 inh | 93% of 1,600 active;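 active = primary screen active, with duplicate mean exceeding buffer control mean plus 3 SD of buffer wells, cut at about 28% in these data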
CHO KCNQ1 ctr = activity in parental CHO cells lacking KCNQ1 | shares compounds with KCNQ1 inh | parental CHO-K1, FluxOR thallium flux fluorescence ratio; stronger effect = lower value; zero means no signal rise above baseline | fluorescence ratio (Tl flux) at 10 µM | 21% of 1,600 active | AID 588366;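 active = mean of duplicate thallium-flux fluorescence ratios in parental host cells more than 5 SD below the buffer control mean, cut at about 0.38 in these data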;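 note: ratio is peak minus minimum fluorescence divided by baseline fluorescence; actives read low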
KCNQ1 ephys val = confirmation of human KCNQ1 potassium channel inhibitors by electrophysiology. shares compounds with KCNQ1 inh. KCNQ1-CHO cells, automated patch clamp current. calls only at 10 µM. 20% of 490 active;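 active = KCNQ1 current drop exceeding 3 SD of negative control wells, seen in both duplicate runs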;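 note: steady state current during a 2 s step from -80 to +40 mV; negative values mean current inhibition and positive values mean potentiation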
KCNQ2 spec = selectivity of KCNQ1 inhibitors: inhibition of rat KCNQ2 channel; shares compounds with KCNQ1 inh; KCNQ2 cells, FluxOR thallium flux fluorescence; inhibition, % at 10 µM; 71% of 1,600 active; AID 651746;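 active = mean percent inhibition of the KCNQ2 thallium signal more than 5 SD above the buffer-only control wells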;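 note: KCNQ2 expressed in CHO cells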
KCNQ1-KCNE1 inh = KCNQ1 inhibitor that also blocks human KCNQ1/KCNE1 channel | shares compounds with KCNQ1 inh | KCNQ1/KCNE1 cells, FluxOR thallium flux fluorescence | inhibition, % at 10 µM | 77% of 1,600 active | AID 652147;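 active = mean percent inhibition of duplicate wells above the buffer-only control mean plus 3 SD of those controls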
Large screens that a line does not name were inactive (follow-up assays come after a bar, where shown). In the library only some 3.7% were active in any assay of this set; here they are far more common.

O=C(COc1cccc(C(F)(F)F)c1)Nc1ccc(S(=O)(=O)N2CCCCC2)cc1	KCNQ1 inh 8 | KCNQ1 inh valid 107.0 | CHO KCNQ1 ctr inactive | KCNQ1 ephys val inactive | KCNQ2 spec 98.7% | KCNQ1-KCNE1 inh 67.0%
CN1/C(=C\C=C(C#N)C#N)C(C)(C)c2ccccc21	KCNQ1 inh 26 | KCNQ1 inh valid active | CHO KCNQ1 ctr 0.015 | KCNQ2 spec inactive | KCNQ1-KCNE1 inh inactive
COc1ccc(NC(=O)c2cc(-c3cc(C)cc(C)c3O)n[nH]2)cc1Cl	KCNK3 block -9.16, KCNQ1 inh 8 | KCNQ1 inh valid 168.5 | CHO KCNQ1 ctr 0.272 | KCNQ2 spec 114.0% | KCNQ1-KCNE1 inh active
CCn1c(O)c(N=NC(=O)CNC(=O)c2ccccc2F)c2ccccc21	none
CN(Cc1ccccc1)S(=O)(=O)c1ccc(NS(=O)(=O)Cc2ccccc2)cc1	KCNQ1 inh 8 | KCNQ1 inh valid 130 | CHO KCNQ1 ctr 0.37 | KCNQ2 spec 118% | KCNQ1-KCNE1 inh 92%
CCCCNC(=O)N1CCOCCOCCN(C(=O)NCCCC)CCOCCOCC1	none
Cc1ccccc1NC(NC(=O)c1cccs1)C(Cl)(Cl)Cl (stereo not drawn)	KCNQ1 inh 13 | KCNQ1 inh valid 120.5 | CHO KCNQ1 ctr inactive | KCNQ1 ephys val inactive | KCNQ2 spec inactive | KCNQ1-KCNE1 inh 114.5%
COc1ccc(COCCN2CCN(S(=O)(=O)c3ccc(C)cc3)CCC2=O)cc1	none (no result: KCNK3 block)
CSc1ncccc1C(=O)OCC(=O)NC1CCCCC1	none (no result: hERG rescue, KCNQ1 pot, KCNQ1 inh, Kir21 inh, KCNK9 inh)
Cc1nc(CNC(=O)CC2C(=O)NCCN2Cc2ccoc2)nc2c1CCCC2 (stereo not drawn)	none
Cc1ccc(O)c(-c2cc3ccccc3[nH]2)c1	KCNQ1 inh 10 | KCNQ1 inh valid 132 | CHO KCNQ1 ctr inactive | KCNQ2 spec inactive | KCNQ1-KCNE1 inh 166%
Cc1ccc(C)c(Cn2c(=O)n(C)c(=O)c3sccc32)c1	none
CCOC(=O)c1cccc(Nc2nc(-c3cccnc3)nc3ccccc23)c1	KCNQ1 inh 7 | KCNQ1 inh valid 124.5 | CHO KCNQ1 ctr inactive | KCNQ1 ephys val inactive | KCNQ2 spec 122.0% | KCNQ1-KCNE1 inh active
COc1ccc(NC(=S)N(CCc2c(C)[nH]c3ccc(C)cc23)Cc2ccco2)cc1	none
Cc1cc(-c2nnc(SCC(=O)Nc3ccccc3)n2C)no1	none
Cc1ccc(C)c(NC(=O)CCN2CCc3ccccc3C2)c1	none
Cc1c2ccccc2nc2c(F)c(NCCO)c(F)c(F)c12	KCNQ1 inh 6 | KCNQ1 inh valid 177.5 | CHO KCNQ1 ctr 0.151 | KCNQ2 spec inactive | KCNQ1-KCNE1 inh inactive
O=C(COc1ccc(F)cc1)N1c2ccccc2CCc2ccccc21	none
CC1CCCC(C)N1C(=O)Cc1ccccc1 (stereo not drawn)	none
O=C(CN(c1cccc(Cl)c1)S(=O)(=O)c1ccc(Cl)cc1)NCc1ccccn1	none
O=C(Nc1ccc(Br)cc1)Nc1cnccn1	KCNQ1 inh 7 | KCNQ1 inh valid inactive | CHO KCNQ1 ctr inactive | KCNQ2 spec inactive | KCNQ1-KCNE1 inh inactive
CCOC(=O)[C@@H]1[C@H]2COc3cc(OC)ccc3[C@H]2N2C(=O)N(c3cccc(F)c3)C(=O)[C@@]12C	none (no result: hERG rescue, KCNQ1 pot, KCNQ1 inh, Kir21 inh, KCNK9 inh)
CCOC(=O)C1CCN(c2ncnc3c2oc2ccc(Cl)cc23)CC1	KCNQ1 inh 7 | KCNQ1 inh valid 62.5 | CHO KCNQ1 ctr inactive | KCNQ2 spec 94.3% | KCNQ1-KCNE1 inh inactive
O=C1C=C(c2ccc3c(c2)OCCO3)C[C@@H](c2ccc(F)cc2)C1	none (no result: hERG rescue, KCNQ1 pot, KCNQ1 inh, Kir21 inh, KCNK9 inh)
COc1nc(Nc2cccc([N+](=O)[O-])c2)nc(OC)n1	none
OCCNCCO	none
O=S(=O)(c1ccc(S(=O)(=O)N(Cc2ccc(F)cc2)C2CCCC2)cc1)N1CCCC1	KCNQ1 inh 6 | KCNQ1 inh valid 57.0 | CHO KCNQ1 ctr inactive | KCNQ2 spec inactive | KCNQ1-KCNE1 inh 94.5%
COCc1cc(Sc2ccc(Cl)cc2)nc(-c2ccccc2)n1	KCNQ1 inh 6 | KCNQ1 inh valid 77.0 | CHO KCNQ1 ctr inactive | KCNQ2 spec 90.7% | KCNQ1-KCNE1 inh 79.5%
O=C(Nc1ccc(CN2CCOCC2)cc1)c1cccc(-c2cc3ccccc3oc2=O)c1	none
CCC(C)(C)c1ccc(OCC(=O)Nc2ccncc2)cc1	KCNQ1 inh 8 | KCNQ1 inh valid 138 | CHO KCNQ1 ctr inactive | KCNQ1 ephys val inactive | KCNQ2 spec 92% | KCNQ1-KCNE1 inh 72%
Cc1nc2c(-c3ccccc3)c(C)nn2c(N)c1-c1ccccc1	KCNQ1 inh 7 | KCNQ1 inh valid active | CHO KCNQ1 ctr inactive | KCNQ1 ephys val inactive | KCNQ2 spec inactive | KCNQ1-KCNE1 inh inactive
Cc1ccccc1C(=O)N1CCC(C(=O)Nc2ccc(F)cc2)CC1	none
COc1cccc(C2C(=O)N(C3CCCCC3)CC(=O)N2Cc2ccc(F)cc2)c1 (stereo not drawn)	KCNQ1 inh 6 | KCNQ1 inh valid 54 | CHO KCNQ1 ctr inactive | KCNQ2 spec 93% | KCNQ1-KCNE1 inh 42%
S=C(NCCCc1ccccc1)Nc1ccccc1Cl	KCNQ1 inh 7 | KCNQ1 inh valid 100 | CHO KCNQ1 ctr inactive | KCNQ1 ephys val inactive | KCNQ2 spec 61% | KCNQ1-KCNE1 inh 38%
COc1ccc(NC(=O)CCOc2ccccc2F)cc1S(=O)(=O)N1CCCCC1	none (no result: hERG rescue, KCNQ1 pot, KCNQ1 inh, Kir21 inh, KCNK9 inh)
Cc1cccc(OCc2nc(C#N)c(N3CC(C)CC(C)C3)o2)c1 (stereo not drawn)	KCNK3 block -11.8, KCNQ1 inh 8 | KCNQ1 inh valid 103.0 | CHO KCNQ1 ctr 0.376 | KCNQ2 spec inactive | KCNQ1-KCNE1 inh 103.5%
NNC(=O)c1ccc(N2CCc3ccccc32)c([N+](=O)[O-])c1	none
CC(C)C(=O)NC(=S)Nc1ccc(S(=O)(=O)N(C)Cc2ccccc2)cc1	KCNQ1 inh 11 | KCNQ1 inh valid 117 | CHO KCNQ1 ctr inactive | KCNQ1 ephys val inactive | KCNQ2 spec 104% | KCNQ1-KCNE1 inh 196%
Fc1ccc2[nH]c3c(c2c1)CN(C(=S)NCc1ccccc1)CC3	KCNQ1 inh 7 | KCNQ1 inh valid 100 | CHO KCNQ1 ctr inactive | KCNQ1 ephys val inactive | KCNQ2 spec 102% | KCNQ1-KCNE1 inh 88%

Assay outcomes as filed in PubChem BioAssay.
